Source: PubChem BioAssay (Broad Institute)
Sampled rows, rich in hits. Any-hit rate of the full collection: about 3.5%.
Cneo AK release: Cryptococcus neoformans cell lysis inducers, primary screen, AK release luminescence, single concentration; C. neoformans lysis, adenylate kinase release luminescence, 4 h; normalised: neutral wells 0, clomiphene wells 100; lysis activity, % at 15 µM; 360,000 compounds, 0.2% hits;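 active = mean lysis activity across replicates of at least 80%, whatever share of replicates individually reach that level; inactive = mean lysis activity below 80%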
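Assay system: C. neoformans cells. Amount: yeast cell density of 5 × 10^6 cells/mL. Technique: AK luminescence. Buffer or medium: YPD. Times: static 4 h at 37 °C with compound, 1 h detection. Dosing: single-point compound dose. Read-out: lysis from increased AK signal.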
esBAF inh: Bmi1 luciferase reporter increase in mESCs, primary screen, esBAF inhibitor project, mouse ES cells, Bmi1 luciferase knock-in, single point; 24 h; 100% = twice the neutral-well signal; 350,000 compounds, 2% hits; AID 602393, 2012; reporter increase, % at 12.5 µM; in the data active = activation above about 40%;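 note: 0% = median of the plate's neutral control wells and 100% = double that signal; a rise in the Bmi1 reporter signal indicates esBAF inhibition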
HIV Env fusion: inhibitors of HIV-1 Env-driven cell-cell fusion, primary screen, HeLa-JRFL effector, CEM21 target cells, luciferase; inhibition, % at 12.3 µM; 360,000 compounds, 1.1% hits; AID 651610, 2012;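 active = mean replicate inhibition score of at least 50 and every replicate individually at or above 50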;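 note: 0% = plate neutral controls and 100% = maraviroc near 300 nM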
Wnt bcat act: Wnt/beta-catenin pathway activators, primary screen, cell-based, plate reader, single point; activation, % at 9.35 µM; 300,000 compounds, 1.2% hits; Wnt/beta-catenin reporter cell assay, activator; in the data active = activation above about 30%, passing the limit was not always enough;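 note: 0% = neutral control wells and 100% = positive control wells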
ERAP1 inh: human ERAP1 aminopeptidase inhibitors, primary screen, biochemical, single point, plate reader; inhibition, % at 10.7 µM; Endoplasmic reticulum aminopeptidase 1 (Homo sapiens), Q9NZ08; recombinant ERAP1, Leu-AMC fluorescence, 60 min; AID 652197, 2013; 340,000 compounds, 0.15% hits;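 active = mean replicate inhibition of at least 30%, or all replicates individually reaching that 30% level; inactive = mean below 30% and not every replicate reaching it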;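 note: 0% = neutral control wells and 100% = L-leucinethiol positive control wells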
MITF TRPM1 HTS: activators of MITF-driven TRPM1 promoter reporter, primary screen, cell-based, SK-MEL-5, luciferase, single point | SK-MEL-5 TRPM1-promoter luciferase, 24 h; % of positive control, neutral wells = 0 | activation, % at 12.5 µM | 300,000 compounds, 0.75% hits | AID 588334, 2011;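 active = mean activation of at least 80% with every replicate also reaching 80%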;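 note: 0% = neutral control wells and 100% = parthenolide positive control wells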
The depositor's hits bear a star; ! = a repeat was not active; [ ] = remark or other dose.

For O=C(NC1=NCCS1)c1ccc(Cl)cc1 the results were Cneo AK release -3, esBAF inh 44*, HIV Env fusion -18, Wnt bcat act 21 and ERAP1 inh 4.
`CCC(=O)NCCCc1nc(-c2ccccc2)no1` gave Cneo AK release 1, esBAF inh 7, HIV Env fusion -30, Wnt bcat act -1 and MITF TRPM1 HTS 13.
For Cc1ccc2oc(C(=O)N3CCCCCC3)c(C)c2c1 the results were Cneo AK release 1, esBAF inh 64*, Wnt bcat act 29, ERAP1 inh 4 and MITF TRPM1 HTS 124*.
Screening O=C(Nc1ccc(F)c(Cl)c1)c1ccc2c(c1)OCO2 returned Cneo AK release -7, esBAF inh 55*, HIV Env fusion -162, Wnt bcat act 0 and ERAP1 inh 5.
For CC(=O)c1cccc(NC(=O)Nc2cnn(Cc3ccc(Cl)cc3Cl)c2)c1 the results were Cneo AK release -4, esBAF inh 2, HIV Env fusion 64* and MITF TRPM1 HTS 1.
Screening CCCNC(=O)N1C[C@H]2[C@@H](c3ccccc31)[C@H](CO)N2CC1CCCC1 returned Cneo AK release -3, esBAF inh -1 and ERAP1 inh -1.
For Cc1onc(-c2ccccc2)c1C(=O)Nc1nnc(C(C)C)s1 the results were Cneo AK release 7, esBAF inh -6, HIV Env fusion -2, Wnt bcat act 0, ERAP1 inh 1 and MITF TRPM1 HTS -14.
O=c1c(-c2ccc(F)cc2)coc2cc(O)ccc12 was read as Cneo AK release -11, esBAF inh 33, HIV Env fusion -111, ERAP1 inh 0 and MITF TRPM1 HTS 75.
CC(=O)c1sc(NC(=O)c2ccc(Cl)cc2)nc1C was read as esBAF inh 51*, HIV Env fusion -61, Wnt bcat act -2, ERAP1 inh 6 and MITF TRPM1 HTS 89*.
`Cc1nccn1C(c1ccccc1)c1ccccc1` gave Cneo AK release 4, esBAF inh -6, HIV Env fusion 1, Wnt bcat act 35*, ERAP1 inh -2 and MITF TRPM1 HTS -4.
Cc1ccc(C(=O)c2coc3c2C(=O)C(=O)c2ccccc2-3)cc1 was read as Cneo AK release 3, esBAF inh 42* and MITF TRPM1 HTS 71.
Screening COc1cccc(Nc2nc(N)nc(-c3oc4ccccc4c3C)n2)c1 returned Cneo AK release -14, esBAF inh 51*, HIV Env fusion 23 and MITF TRPM1 HTS 24.
Screening C/C(=N/NC(=O)c1ccc2c(c1)OCO2)c1cccc([N+](=O)[O-])c1 returned Cneo AK release 0, esBAF inh 31, HIV Env fusion -67, Wnt bcat act -2, ERAP1 inh 2 and MITF TRPM1 HTS 126*.
Screening C[C@@H]1CN([C@@H](C)CO)C(=O)c2cc(NC(=O)Cc3cn(C)c4ccccc34)ccc2O[C@@H]1CN(C)C(=O)Nc1cccc2ccccc12 returned Cneo AK release 0, esBAF inh -2 and ERAP1 inh 4.
`COc1ccc(/C=C/c2nnc(NC(=O)CSc3ccc(C)cc3)s2)cc1` gave Cneo AK release -1, esBAF inh 24, HIV Env fusion 3, Wnt bcat act 27, ERAP1 inh 5 and MITF TRPM1 HTS 13.
`COc1ccc2nc(N3CCCC(C(=O)NCCCN4CCN(C)CC4)C3)sc2c1` (centres undefined) gave Cneo AK release 0, esBAF inh 2, HIV Env fusion 14 and Wnt bcat act 1.
CCNC(=O)C[C@H]1CC[C@H]2[C@@H](COc3ccc(NC(=O)C4CCCCC4)cc3C(=O)N2C)O1 was read as Cneo AK release -8, esBAF inh -6, HIV Env fusion -4[16.7 µM] and ERAP1 inh 0.
COc1ccccc1-c1cccc(-c2nc(C(=O)Nc3nccs3)cc3c2[C@H](CCO)N(C(=O)CC2CC2)C3)c1 was read as HIV Env fusion 22[16.7 µM] and ERAP1 inh -1.
C[C@H](O)C#Cc1cnc2c(c1)C(=O)N([C@@H](C)CO)C[C@@H](C)[C@@H](CN(C)C(=O)Cc1ccncc1)O2 was read as Cneo AK release 115*, esBAF inh -31, HIV Env fusion -16[16.7 µM] and ERAP1 inh -5.
COc1ccc(NC(=O)Nc2ccc3c(c2)C(=O)N([C@@H](C)CO)C[C@@H](C)[C@H](CN(C)Cc2ccc(C(=O)O)cc2)OCCCC[C@@H](C)O3)cc1 was read as Cneo AK release -1, esBAF inh -3, HIV Env fusion -29[16.7 µM] and ERAP1 inh 2.
For C[C@@H]1CN([C@@H](C)CO)C(=O)c2cc(NC(=O)Nc3ccccc3)ccc2O[C@H]1CN(C)Cc1ccc(-c2ccccc2)cc1 the results were Cneo AK release -1, esBAF inh 0, HIV Env fusion 8[16.7 µM] and ERAP1 inh -4.
For C[C@H](CO)N1C[C@H](C)[C@H](CN(C)S(=O)(=O)c2ccccc2F)Oc2cc(-c3ccccc3)ccc2S1(=O)=O the results were Cneo AK release -5, esBAF inh 2, HIV Env fusion 20[16.7 µM] and ERAP1 inh -3.
C[C@H](CO)N1C[C@H](C)[C@H](CN(C)S(=O)(=O)c2ccc(F)cc2)Oc2ncc(/C=C/c3ccccc3)cc2C1=O was read as Cneo AK release -1, esBAF inh -3, HIV Env fusion 50*![16.7 µM] and ERAP1 inh 3.
Screening CC1=C([N+](=O)[O-])C(c2cccc(Br)c2)C2=C(N1)c1ccccc1C2=O (centres undefined) returned Cneo AK release 6, HIV Env fusion 138* and Wnt bcat act -32.
`Cc1cc(C(=O)CN2C(=O)NC3(CCCCC3C)C2=O)c(C)n1Cc1cccs1` (centres undefined) gave Cneo AK release 1, HIV Env fusion -14, Wnt bcat act 65* and MITF TRPM1 HTS 92*.
Screening Cc1noc(C)c1S(=O)(=O)Nc1ccc2c(c1)CC(=O)N([C@H](C)CO)C[C@@H](C)[C@@H](CN(C)S(=O)(=O)c1cn(C)cn1)O2 returned Cneo AK release -9, esBAF inh 1, HIV Env fusion -9[16.7 µM] and ERAP1 inh -2.
`C[C@@H]1CN([C@@H](C)CO)C(=O)c2cc(-c3ccc(C(=O)N(C)C)cc3)cnc2O[C@H]1CN(C)C(=O)CN(C)C` gave Cneo AK release 2, esBAF inh 0, HIV Env fusion -25[16.7 µM] and ERAP1 inh 0.
Screening C[C@H](CO)N1C[C@H](C)[C@H](CN(C)C(=O)NC2CCCC2)Oc2cc(-c3cccnc3)ccc2S1(=O)=O returned Cneo AK release 4, esBAF inh 0, HIV Env fusion -3[16.7 µM] and ERAP1 inh 0.
For CN1C(=O)c2cc(NC(=O)C3CCOCC3)ccc2OC[C@H]2O[C@@H](CC(=O)NCc3ccc4c(c3)OCO4)CC[C@H]21 the results were Cneo AK release -3, esBAF inh 1, HIV Env fusion -9[16.7 µM] and ERAP1 inh 0.
